According to ChEMBL document CHEMBL4725369, “Multicomponent Synthesis, Binding Mode, and Structure-Activity Relationship of Selective Histone Deacetylase 6 (HDAC6) Inhibitors with Bifurcated Capping Groups” (J Med Chem, 2020):
The source made the active and inactive calls. The calls are words filed in the database; no cut-off is given here.

How the values were obtained:
[1] = molecular target: T1, Protein deacetylase HDAC6 (Homo sapiens, UniProt Q9UBN7); experiment: Inhibition of human recombinant HDAC6 using ZMAL (Z-Lys(Ac)-AMC) fluorogenic substrate incubated for 90 mins by fluorescence based assay
T1 sequence (Q9UBN7 whole entry): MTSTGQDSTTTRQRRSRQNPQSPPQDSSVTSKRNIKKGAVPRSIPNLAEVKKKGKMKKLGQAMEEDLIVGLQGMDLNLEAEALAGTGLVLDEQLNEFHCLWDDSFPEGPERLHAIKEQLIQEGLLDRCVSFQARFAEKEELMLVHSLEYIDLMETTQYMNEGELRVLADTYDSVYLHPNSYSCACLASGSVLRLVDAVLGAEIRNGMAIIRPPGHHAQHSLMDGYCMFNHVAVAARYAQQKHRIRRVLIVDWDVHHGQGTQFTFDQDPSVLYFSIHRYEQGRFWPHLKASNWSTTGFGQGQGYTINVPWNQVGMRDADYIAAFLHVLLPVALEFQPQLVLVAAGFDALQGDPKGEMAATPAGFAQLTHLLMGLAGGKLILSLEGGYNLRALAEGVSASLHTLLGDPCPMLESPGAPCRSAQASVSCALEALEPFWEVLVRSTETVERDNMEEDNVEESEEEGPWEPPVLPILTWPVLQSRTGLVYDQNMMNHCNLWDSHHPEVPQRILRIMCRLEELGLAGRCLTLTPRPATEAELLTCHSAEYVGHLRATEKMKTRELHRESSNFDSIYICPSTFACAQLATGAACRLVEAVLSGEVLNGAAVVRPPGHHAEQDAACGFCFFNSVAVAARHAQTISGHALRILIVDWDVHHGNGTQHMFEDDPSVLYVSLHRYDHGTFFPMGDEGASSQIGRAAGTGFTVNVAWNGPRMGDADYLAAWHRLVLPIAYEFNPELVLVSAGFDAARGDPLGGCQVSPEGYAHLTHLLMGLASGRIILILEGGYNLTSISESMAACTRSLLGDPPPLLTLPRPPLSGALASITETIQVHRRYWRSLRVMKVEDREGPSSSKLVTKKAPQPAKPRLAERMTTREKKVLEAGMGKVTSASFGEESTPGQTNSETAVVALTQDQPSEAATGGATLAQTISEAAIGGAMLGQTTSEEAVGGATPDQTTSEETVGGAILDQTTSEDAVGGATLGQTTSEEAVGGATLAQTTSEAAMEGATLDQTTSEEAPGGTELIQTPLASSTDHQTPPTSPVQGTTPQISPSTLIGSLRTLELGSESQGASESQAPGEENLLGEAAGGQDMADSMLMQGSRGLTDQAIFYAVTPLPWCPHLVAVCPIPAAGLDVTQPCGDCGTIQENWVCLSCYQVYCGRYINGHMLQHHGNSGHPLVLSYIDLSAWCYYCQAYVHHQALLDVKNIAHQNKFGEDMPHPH

Histone deacetylase 1 = Histone deacetylase 1 (Homo sapiens, UniProt Q13547); experiment: Inhibition of human recombinant HDAC1 using ZMAL (Z-Lys(Ac)-AMC) fluorogenic substrate incubated for 90 mins by fluorescence based assay
Histone deacetylase 1, sequence (Q13547 whole entry): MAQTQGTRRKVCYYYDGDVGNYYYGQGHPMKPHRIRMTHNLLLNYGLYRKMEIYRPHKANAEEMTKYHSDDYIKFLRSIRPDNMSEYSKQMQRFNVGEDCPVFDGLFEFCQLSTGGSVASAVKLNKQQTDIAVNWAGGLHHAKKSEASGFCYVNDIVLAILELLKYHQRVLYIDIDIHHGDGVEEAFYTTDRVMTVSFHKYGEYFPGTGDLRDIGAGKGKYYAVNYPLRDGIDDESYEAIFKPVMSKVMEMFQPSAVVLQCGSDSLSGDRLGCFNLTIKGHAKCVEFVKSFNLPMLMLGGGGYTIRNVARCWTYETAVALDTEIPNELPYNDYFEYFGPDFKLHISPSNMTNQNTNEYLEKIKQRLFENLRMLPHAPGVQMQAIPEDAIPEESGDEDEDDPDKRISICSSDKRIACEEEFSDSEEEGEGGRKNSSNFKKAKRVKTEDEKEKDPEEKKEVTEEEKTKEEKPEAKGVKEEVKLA

SUP-B15 = experiment: Cytotoxicity in human SUP-B15 cells assessed as reduction in cell viability incubated for 72 hrs by cell-Titer-Glo luminescent cell viability assay; format: cell-based; settings: SUP-B15, 72 h
Outline: (§1)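 Leukaemia lines kept in RPMI 1640 with 20% FCS (SUP-B15 in McCoy's 5A with 20% FCS). Compound dispensed digitally at increasing concentrations from 1 μM to 50 μM. Viability read by CellTiter-Glo luminescence after 72 h. Raw data were normalized to controls and IC50 was fitted by sigmoid nonlinear regression.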

CCRF-HSB-2 [2] = experiment: Potentiation of […]-induced cytotoxicity in human CCRF-HSB-2 cells assessed as reduction in cell viability at 2.5 to 5 uM incubated for 72 hrs in presence of 10 nM daunorubicin by cell-Titer-Glo luminescent cell viability assay; format: functional, cell-based; settings: dose microM 2.5-5, time 72.0 hrs
Outline: (§2)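 HSB-2 cells in RPMI 1640 with 20% FCS on a semi-automated combination platform. Test compound was fixed at 2.5 or 5 μM, alone or with chemotherapeutics and glucocorticoids dispensed at 10 nM-25 μM. Viability read by CellTiter-Glo luminescence after 72 h.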

Histone deacetylase 2 = Histone deacetylase 2 (Homo sapiens, UniProt Q92769); experiment: Inhibition of human recombinant HDAC2 using ZMAL (Z-Lys(Ac)-AMC) fluorogenic substrate incubated for 90 mins by fluorescence based assay
Histone deacetylase 2, sequence (Q92769 whole entry): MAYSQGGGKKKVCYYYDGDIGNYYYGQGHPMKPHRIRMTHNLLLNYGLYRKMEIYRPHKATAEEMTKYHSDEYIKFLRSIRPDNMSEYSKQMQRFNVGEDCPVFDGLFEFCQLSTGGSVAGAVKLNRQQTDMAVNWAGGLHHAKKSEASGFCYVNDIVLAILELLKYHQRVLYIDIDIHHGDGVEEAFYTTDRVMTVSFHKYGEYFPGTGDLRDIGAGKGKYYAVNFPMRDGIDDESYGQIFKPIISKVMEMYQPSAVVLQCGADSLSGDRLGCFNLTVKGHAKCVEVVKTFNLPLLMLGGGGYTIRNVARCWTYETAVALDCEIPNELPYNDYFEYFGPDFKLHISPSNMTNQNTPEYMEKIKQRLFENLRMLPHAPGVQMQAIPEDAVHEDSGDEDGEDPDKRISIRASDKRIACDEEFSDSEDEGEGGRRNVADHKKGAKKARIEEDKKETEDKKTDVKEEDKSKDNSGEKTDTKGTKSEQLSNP
Outline: (§3)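 Enzyme was incubated with compound and ZMAL substrate (21.43 μM stock in assay buffer) for 90 min at 37 °C. Trypsin development followed for 30 min at 37 °C, then fluorescence at ex 355/em 460 nm. Duplicates, at least two independent experiments.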

[3] = Intrinsic clearance in mouse liver microsomes; format: ADME, Microsome
Histone deacetylase 3 = Histone deacetylase 3 (Homo sapiens, UniProt O15379); experiment: Inhibition of human recombinant HDAC3 using ZMAL (Z-Lys(Ac)-AMC) fluorogenic substrate incubated for 90 mins by fluorescence based assay; outline: as §3
Histone deacetylase 3, sequence (O15379 whole entry): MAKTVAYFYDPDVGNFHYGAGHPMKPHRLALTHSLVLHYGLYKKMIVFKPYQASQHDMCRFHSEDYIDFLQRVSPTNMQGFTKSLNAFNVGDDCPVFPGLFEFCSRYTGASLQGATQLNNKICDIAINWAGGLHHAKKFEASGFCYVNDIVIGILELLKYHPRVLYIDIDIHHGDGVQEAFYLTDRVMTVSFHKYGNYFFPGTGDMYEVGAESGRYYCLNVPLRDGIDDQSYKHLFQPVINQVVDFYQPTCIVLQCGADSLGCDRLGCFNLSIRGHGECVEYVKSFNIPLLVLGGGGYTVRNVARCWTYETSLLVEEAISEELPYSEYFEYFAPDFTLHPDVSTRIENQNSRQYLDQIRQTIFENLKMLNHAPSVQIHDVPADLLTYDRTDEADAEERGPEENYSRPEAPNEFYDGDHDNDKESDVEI

MOLT-4 = experiment: Cytotoxicity in human MOLT-4 cells assessed as reduction in cell viability incubated for 72 hrs by cell-Titer-Glo luminescent cell viability assay; format: cell-based; settings: MOLT-4, 72 h
Outline: (§4)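 Cells were exposed in 384-well format to a digitally dispensed concentration series of 1–50 μM. Viability was read by CellTiter-Glo luminescence after 72 h. Data were normalized to controls, and IC50 came from nonlinear regression of a sigmoid dose curve. K562 was maintained in RPMI 1640 with 10% FCS at 37 °C and 5% CO2. MOLT-4 was maintained in RPMI 1640 with 20% FCS.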

K562 = experiment: Cytotoxicity in human K562 cells assessed as reduction in cell viability incubated for 72 hrs by cell-Titer-Glo luminescent cell viability assay; format: cell-based; settings: K562, 72 h; outline: as §4
[4] = molecular target: T2, Protein deacetylase HDAC6 (Homo sapiens) (UniProt Q9UBN7); experiment: Inhibition of HDAC6 in human HL60 cells assessed as induction of alpha-tubulin acetylation at 2.5 to 5 uM incubated for 24 hrs by immunoblot analysis; format: cell-based; settings: HL-60, dose microM 2.5-5, time […]
T2 sequence (whole entry): T1 sequence (Q9UBN7 whole entry)

CCRF-HSB-2 [5] = experiment: Cytotoxicity in human CCRF-HSB-2 cells assessed as reduction in cell viability incubated for 72 hrs by cell-Titer-Glo luminescent cell viability assay; format: cell-based; settings: CCRF-HSB-2, 72 h; outline: as §1
Histone deacetylase 4 = Histone deacetylase 4 (Homo sapiens, UniProt P56524); experiment: Inhibition of human recombinant HDAC4 using Boc-Lys-(epsilon-Tfa)-AMC fluorogenic substrate incubated for 90 mins by fluorescence based assay
Histone deacetylase 4, sequence (P56524 whole entry): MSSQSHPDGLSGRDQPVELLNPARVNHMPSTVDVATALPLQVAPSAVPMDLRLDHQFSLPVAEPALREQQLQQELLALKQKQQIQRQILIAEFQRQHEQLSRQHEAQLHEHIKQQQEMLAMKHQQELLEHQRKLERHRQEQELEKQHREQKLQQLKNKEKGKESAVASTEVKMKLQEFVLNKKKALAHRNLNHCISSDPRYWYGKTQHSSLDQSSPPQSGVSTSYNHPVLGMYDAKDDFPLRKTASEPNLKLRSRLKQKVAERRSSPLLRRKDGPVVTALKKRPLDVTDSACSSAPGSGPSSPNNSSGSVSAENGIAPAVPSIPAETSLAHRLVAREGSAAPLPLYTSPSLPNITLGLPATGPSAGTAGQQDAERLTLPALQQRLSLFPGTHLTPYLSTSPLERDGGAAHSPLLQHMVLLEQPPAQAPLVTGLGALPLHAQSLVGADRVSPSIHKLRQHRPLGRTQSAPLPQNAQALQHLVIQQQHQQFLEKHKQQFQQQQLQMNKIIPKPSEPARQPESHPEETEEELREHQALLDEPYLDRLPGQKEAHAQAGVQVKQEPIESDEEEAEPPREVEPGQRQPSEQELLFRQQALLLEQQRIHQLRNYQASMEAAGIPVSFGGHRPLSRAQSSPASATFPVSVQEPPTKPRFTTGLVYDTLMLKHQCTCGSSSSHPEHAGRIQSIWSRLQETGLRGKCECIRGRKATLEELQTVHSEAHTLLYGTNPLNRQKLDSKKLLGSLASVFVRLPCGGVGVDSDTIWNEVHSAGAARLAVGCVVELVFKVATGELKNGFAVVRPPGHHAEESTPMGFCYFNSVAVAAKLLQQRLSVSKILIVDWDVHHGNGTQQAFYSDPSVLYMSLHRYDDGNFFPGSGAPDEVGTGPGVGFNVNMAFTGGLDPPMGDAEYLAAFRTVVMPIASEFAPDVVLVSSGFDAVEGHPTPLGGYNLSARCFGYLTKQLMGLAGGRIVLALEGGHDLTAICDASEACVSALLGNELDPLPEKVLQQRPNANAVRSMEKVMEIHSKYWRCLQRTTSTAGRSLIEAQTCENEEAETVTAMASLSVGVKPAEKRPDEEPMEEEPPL
Outline: (§5)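 Human recombinant HDAC4 or HDAC8, 20 ng per well, in Tris-HCl pH 8.0 buffer with 1 mg/mL BSA. Enzyme was preincubated 5 min with inhibitor, then started with Boc-Lys(ε-Tfa)-AMC, 100 μM for HDAC4 or 60 μM for HDAC8. […] Fluorescence ex 355/em 460 nm was read 15 min later.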

[6] = Intrinsic clearance in human liver microsomes; format: ADME, Microsome
Histone deacetylase 8 = molecular target: T3, Histone deacetylase 8 (Homo sapiens, UniProt Q9BY41); experiment: Inhibition of human recombinant HDAC8 using Boc-Lys-(epsilon-Tfa)-AMC fluorogenic substrate incubated for 90 mins by fluorescence based assay; outline: as §5
T3 sequence (Q9BY41 whole entry): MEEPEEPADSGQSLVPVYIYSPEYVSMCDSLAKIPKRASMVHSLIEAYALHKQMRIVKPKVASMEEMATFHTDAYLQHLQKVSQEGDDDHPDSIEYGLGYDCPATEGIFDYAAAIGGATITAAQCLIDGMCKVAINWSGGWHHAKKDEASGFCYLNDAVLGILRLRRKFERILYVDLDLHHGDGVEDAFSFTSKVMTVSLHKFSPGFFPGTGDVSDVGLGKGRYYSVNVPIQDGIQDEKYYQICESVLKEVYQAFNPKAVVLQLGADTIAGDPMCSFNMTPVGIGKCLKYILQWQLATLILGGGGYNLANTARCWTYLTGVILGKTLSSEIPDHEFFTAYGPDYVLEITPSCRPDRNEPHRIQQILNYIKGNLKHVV

CCRF-HSB-2 [7] = experiment: Cytotoxicity in human CCRF-HSB-2 cells assessed as reduction in cell viability at 2.5 to 5 uM incubated for 72 hrs by cell-Titer-Glo luminescent cell viability assay; format: cell-based; settings: ccrf-hsb-2, 72 h, dose 2.5-5 µM; outline: as §2
CCRF-HSB-2 [8] = experiment: Potentiation of epirubicin-induced cytotoxicity in human CCRF-HSB-2 cells assessed as reduction in cell viability at 2.5 to 5 uM incubated for 72 hrs in presence of 10 nM epirubicin1 by cell-Titer-Glo luminescent cell viability assay; format: functional, cell-based; settings: dose microM 2.5-5, time 72.0 hrs; outline: as §2
[9] = molecular target: Class 1 histone deacetylase (Homo sapiens) (UniProt Q13547+O15379+Q92769+Q9BY41); experiment: Inhibition of class-1 HDAC in human HL60 cells assessed as induction of histone H3 acetylation at 2.5 to 5 uM incubated for 24 hrs by immunoblot analysis; format: cell-based; settings: HL-60, dose microM 2.5-5, time […]
Jurkat = experiment: Cytotoxicity in human Jurkat cells assessed as reduction in cell viability incubated for 72 hrs by cell-Titer-Glo luminescent cell viability assay; format: cell-based; outline: as §1
TALL-1 = experiment: Cytotoxicity in human TALL-1 cells assessed as reduction in cell viability incubated for 72 hrs by cell-Titer-Glo luminescent cell viability assay; format: cell-based; settings: TALL-1, 72 h; outline: as §1
HL-60 [10] = experiment: Induction of apoptosis in human HL-60 cells at 2.5 to 5 uM incubated for 24 hrs by Annexin V and PI staining based FACS analysis; format: cell-based; settings: hl-60, 24 h, dose 2.5-5 µM
Outline: (§6)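 HL60 cells in RPMI 1640 with 10% FCS at 37°C, 5% CO2. Cells were exposed to test compound at 2.5 or 5 μM, alone or combined with bortezomib, for 24 h. Annexin V/propidium iodide staining was read by FACS; n=3, with paired two-tailed Student's t-test.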

HL-60 [11] = experiment: Potentiation of bortezomib-induced apoptosis in human HL-60 cells assessed as increase in number of late apoptotic/dead cells at 2.5 to 5 uM incubated for 24 hrs in presence of 0.6 to 1.2 nM bortezomib- by Annexin V and PI staining based FACS analysis; format: functional, cell-based; settings: dose microM 2.5-5, time […]; outline: as §6

| SMILES | IC50 [1] [nM] | IC50 (Histone deacetylase 1) [nM] | also measured |
| --- | --- | --- | --- |
| O=C(NO)c1ccc(CNCc2nnnn2C2CCCCC2)cc1 | 120 | 2060 |  |
| CCCCC(NCc1ccc(C(=O)NO)cc1)c1nnnn1Cc1ccccc1 (stereo not drawn) | 120 | 2010 |  |
| Cc1ccccc1C(=O)N(Cc1ccc(C(=O)NO)cc1)Cc1nnnn1C1CCCCC1 | 60 | 3030 |  |
| O=C(NO)c1ccc(CNC(c2ccccc2)c2nnnn2C2CCCCC2)cc1 (stereo not drawn) | 120 | 4060 |  |
| O=C(NO)c1ccc(CN(Cc2nnnn2C2CCCCC2)C(=O)c2ccccc2)cc1 | 70 | 2370 |  |
| CC(C)(C)n1nnnc1CNCc1ccc(C(=O)NO)cc1 | 330 | 8240 |  |

Second part, led by results:

| IC50 [1] [nM] | IC50 (Histone deacetylase 1) [nM] | SMILES | also measured |
| --- | --- | --- | --- |
| 100 | 2450 | O=C(NO)c1ccc(CNCc2nnnn2Cc2ccccc2)cc1 |  |
| 80 | 900 | Cc1cc(C)cc(C(=O)N(Cc2ccc(C(=O)NO)cc2)Cc2nnnn2Cc2ccccc2)c1 |  |
| 320 | 1780 | CC(C)c1ccc(C(=O)N(Cc2ccc(C(=O)NO)cc2)Cc2nnnn2Cc2ccccc2)cc1 |  |
| 100 | 3370 | O=C(NO)c1ccc(CNC(c2ccccc2)c2nnnn2Cc2ccccc2)cc1 (stereo not drawn) |  |
| 30 | 1240 | O=C(NO)c1ccc(CN(Cc2nnnn2Cc2ccccc2)C(=O)c2ccccc2)cc1 |  |
| 30 | 5180 | O=C(NO)c1ccc(CN(Cc2nnnn2Cc2ccccc2)C(=O)c2ccccc2C(F)(F)F)cc1 | IC50 (SUP-B15): 22.5 µM; Activity (CCRF-HSB-2 [2]): Active; IC50 (Histone deacetylase 2): 2260 nM; CLint [3]: 26 µL/min/mg; IC50 (Histone deacetylase 3): 8.48 µM; IC50 (MOLT-4): 42.4 µM; IC50 (K562): 41.6 µM; inhibition [4]: Active; IC50 (CCRF-HSB-2 [5]): 51.8 µM; IC50 (Histone deacetylase 4): 55.4 µM; CLint [6]: 30 µL/min/mg; IC50 (Histone deacetylase 8): 14.7 µM; Activity (CCRF-HSB-2 [7]): Non-Toxic; Activity (CCRF-HSB-2 [8]): Active; inhibition [9]: inactive; IC50 (Jurkat): 32.1 µM; IC50 (TALL-1): 49.4 µM; Activity (HL-60 [10]): Non-Toxic; Activity (HL-60 [11]): Active |
